Measurements taken from ChEMBL document CHEMBL4725282, “Discovery of a Conformationally Constrained Oxazolidinone with Improved Safety and Efficacy Profiles for the Treatment of Multidrug-Resistant Tuberculosis” (J Med Chem, 2020).

What was measured:
[1] = Genotoxicity in CHO-WBL cells assessed as chromosome aberration at 90 to 397.1 ug/ml incubated for 3 hrs followed by compound washout and measured after 17 hrs in absence of S9 fraction by Giemsa staining based; format: toxicity, cell-based, Cricetulus griseus; settings: chinese hamster, dose 90-397.1 µg/ml
Outline: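 CHO-WBL cells in McCoy's 5A with 10% FBS, seeded 20-24 h before treatment. Compound in DMSO, with or without serum-free S-9 mix. Treatment either 3 h, then HBSS wash and 17 h further culture, or 20 h; harvest at 20 h from treatment start. Colcemid 0.1 μg/mL for the final 2 h, hypotonic KCl, methanol:acetic acid fixation, Giemsa stain. 300 metaphases per concentration (150 per duplicate flask) scored.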

[2] = Toxicity in male Sprague-Dawley rat assessed as mortality at 50 to 450 mg/kg/day, po administered for 4 weeks; format: organism-based; settings: in vivo, 672 h, dose 50-450 mg/kg/day
[3] = Toxicity in male Sprague-Dawley rat assessed as change in mean corpuscular hemoglobin at 150 mg/kg/day, po administered for 4 weeks followed by 2 week recovery period (Rvb =18.3 +/- 0.4 pg); format: organism-based; settings: in vivo, 672 h
[4] = Toxicity in male Sprague-Dawley rat assessed as change in mean platelet volume at 150 mg/kg/day, po administered for 4 weeks followed by 2 week recovery period (Rvb =7.0 +/- 0.4 fL); format: organism-based; settings: in vivo, 672 h
[5] = Volume of distribution in Balb/c mouse at 2.5 mg/kg, iv by LC-MS/MS analysis; format: ADME, organism-based; settings: in vivo
[6] = Toxicity in female Sprague-Dawley rat assessed as changes in neuropsychic symptoms at 50 to 450 mg/kg/day, po administered for 4 weeks measured during last 24 hrs of treatment period; format: organism-based; settings: in vivo, 672 h, dose 50-450 mg/kg/day
Outline: (§1)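 SD rats, 6-7 weeks old (96 in total), split into vehicle, 50, 150 and 450 mg/kg/day groups of 12 females and 12 males each, given oral doses once daily for 4 weeks, then 2 weeks of recovery. Mortality, body weight, food intake, eyes, urine and neuropsychic signs were observed. Organ and bone marrow histopathology was done on 8 rats per sex per group after the last dose and on the remaining 4 per sex after 14 days of recovery.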

[7] = Toxicity in male Sprague-Dawley rat assessed as change in white blood cell count at 150 mg/kg/day, po administered for 4 weeks followed by 2 week recovery period (Rvb =6.12 +/- 1.10 10^9/L); format: organism-based; settings: in vivo, 672 h
Outline: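 SD rats aged 6-7 weeks, 24 per group (12 female, 12 male): vehicle, 50, 150 or 450 mg/kg/day given orally once daily for 4 weeks, then 2-week recovery. 8 per sex per group dissected after the last dose and 4 per sex after 14-day recovery. Hematology included WBC count, reported as mean ± SD (n = 12), compared with vehicle.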

[8] = Toxicity in female Sprague-Dawley rat assessed as change in hematocrit level at 150 mg/kg/day, po administered for 4 weeks followed by 2 week recovery period (Rvb =41.1 +/- 1.4 %); format: organism-based; settings: in vivo, 672 h
[9] = Toxicity in female Sprague-Dawley rat assessed as change in white blood cell count at 450 mg/kg/day, po administered for 4 weeks followed by 2 week recovery period (Rvb =3.61 +/- 0.75 10^9/L); format: organism-based; settings: in vivo, 672 h
[10] = Toxicity in male Sprague-Dawley rat assessed as change in reticulocyte level at 150 mg/kg/day, po administered for 4 weeks followed by 2 week recovery period (Rvb =2.48 +/- 0.34 %); format: organism-based; settings: in vivo, 672 h
[11] = Toxicity in male Sprague-Dawley rat assessed as change in hematocrit level at 50 mg/kg/day, po administered for 4 weeks followed by 2 week recovery period (Rvb =45.2 +/- 1.7 %); format: organism-based; settings: in vivo, 672 h
[12] = Stability in human liver microsome at 1 uM measured after 30 mins in absence of NADPH by LC-MS/MS analysis; format: ADME; settings: liver microsomes, read-out: Stabilty
Outline: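 Liver microsomes (male CD-1 mouse or pooled human), 1 mg/mL protein, compound 1 µM, 37°C with shaking. Started with 1 mM NADPH or run without cofactor. Quenched with ice-cold ACN/MeOH containing internal standard. Parent quantified by LC-MS/MS; 30 min concentration normalised to time zero.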

[13] = Toxicity in male Sprague-Dawley rat assessed as change in platelet count at 150 mg/kg/day, po administered for 4 weeks followed by 2 week recovery period (Rvb =1077 +/- 117 10^9/L); format: organism-based; settings: in vivo, 672 h
[14] = Toxicity in female Sprague-Dawley rat assessed as change in mean platelet volume at 50 mg/kg/day, po administered for 4 weeks followed by 2 week recovery period (Rvb =7.1 +/- 0.5 fL); format: organism-based; settings: in vivo, 672 h
[15] = Toxicity in male Sprague-Dawley rat assessed as effect on food consumption at 50 to 450 mg/kg/day, po administered for 4 weeks followed by 2 week recovery period measured at 1 week interval; format: organism-based; settings: in vivo, 672 h, dose 50-450 mg/kg/day
[16] = Toxicity in male Sprague-Dawley rat assessed as change in hematocrit level at 450 mg/kg/day, po administered for 4 weeks followed by 2 week recovery period (Rvb =45.2 +/- 1.7 %); format: organism-based; settings: in vivo, 672 h
[17] = Toxicity in male Sprague-Dawley rat assessed as change in mean platelet volume at 450 mg/kg/day, po administered for 4 weeks followed by 2 week recovery period (Rvb =7.0 +/- 0.4 fL); format: organism-based; settings: in vivo, 672 h
[18] = Toxicity in male Sprague-Dawley rat assessed as histopathological changes in bone marrow at 450 mg/kg/day, po administered for 4 weeks measured post last dose; format: organism-based; settings: in vivo, 672 h
[19] = Toxicity in male Sprague-Dawley rat assessed as change in lymphocyte level at 150 mg/kg/day, po administered for 4 weeks followed by 2 week recovery period (Rvb =77.4 +/- 3.7 %); format: organism-based; settings: in vivo, 672 h
[20] = Toxicity in male Sprague-Dawley rat assessed as change in red blood cell count at 50 mg/kg/day, po administered for 4 weeks followed by 2 week recovery period (Rvb =7.86 +/- 0.32 10^12/L); format: organism-based; settings: in vivo, 672 h
[21] = Toxicity in female Sprague-Dawley rat assessed as ophthalmic changes at 50 to 450 mg/kg/day, po administered for 4 weeks measured within 7 days of post last dose; format: organism-based; settings: in vivo, 672 h, dose 50-450 mg/kg/day; outline: as §1
[22] = Toxicity in male Sprague-Dawley rat assessed as change in mean corpuscular volume at 450 mg/kg/day, po administered for 4 weeks followed by 2 week recovery period (Rvb =57.5 +/- 2.0 fL); format: organism-based; settings: in vivo, 672 h
[23] = Toxicity in female Sprague-Dawley rat assessed as change in platelet count at 150 mg/kg/day, po administered for 4 weeks followed by 2 week recovery period (Rvb =1051 +/- 122 10^9/L); format: organism-based; settings: in vivo, 672 h
[24] = Toxicity in female Sprague-Dawley rat assessed as abnormalities in urine at 50 to 450 mg/kg/day, po administered for 4 weeks followed by 2 week recovery period measured within last 7 days of recover period; format: organism-based; settings: in vivo, 672 h, dose 50-450 mg/kg/day
Outline: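 SD rats, 6-7 weeks, 12 male and 12 female per group. Oral dosing once daily at 50, 150 or 450 mg/kg/day or vehicle for 4 weeks, then 2-week recovery. 8 per sex dissected after last dose, remaining 4 per sex after 14-day recovery. Body weight, urine, food intake and clinical signs monitored.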

[25] = Toxicity in male Sprague-Dawley rat assessed as change in reticulocyte level at 50 mg/kg/day, po administered for 4 weeks followed by 2 week recovery period (Rvb =2.48 +/- 0.34 %); format: organism-based; settings: in vivo, 672 h

CC(=O)NC[C@@H]1OC(=O)N2c3cc(F)c(N4CC[S+]([O-])CC4)cc3OC[C@@H]12
Activity [1]: Non-Toxic

CC(=O)NC[C@@H]1OC(=O)N2c3cc(F)c(N4CCSCC4)cc3OC[C@@H]12
Activity [2]: Non-Toxic
Activity [3]: 18.5 pg
Activity [4]: 7 fL
Vd [5]: 2.72 L/kg
Activity [6]: Non-Toxic
Activity [7]: 6.11 10^9/L
Activity [8]: 37.4%
Activity [9]: 2.82 10^9/L
Activity [10]: 3.15%
Activity [11]: 43.5%
remaining at 0.5 h, 1 µM [12]: 81.5%
Activity [13]: 998 10^9/L
Activity [14]: 7.1 fL
Activity [15]: Non-Toxic
Activity [16]: 43.8%
Activity [17]: 6.9 fL
Activity [18]: Non-Toxic
Activity [19]: 77.3%
Activity [20]: 7.29 10^12/L
Activity [21]: Non-Toxic
Activity [22]: 58.7 fL
Activity [23]: 787 10^9/L
Activity [24]: Non-Toxic
Activity [25]: 2.97%
